Experimental data published in ChEMBL document CHEMBL3259767, “Design, synthesis and biological evaluation of Pontin ATPase inhibitors through a molecular docking approach” (Bioorg Med Chem Lett, 2014).
Active and inactive are the calls of the source. The rule behind the calls is not given here.

How the values were obtained:
HL-60 [1] = assay: Induction of apoptosis in human HL60 cells assessed as caspase 3 activity measured as cleavage of DEVD at 20 uM after 24 hrs by FACS analysis relative to control; assay type: functional
Summary of the method: (§1)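 Caspase 3 activity was read in HL60 cells after 24 or 48 h treatment at 5–50 µM, with doxorubicin 1 µM as positive control. Activity is expressed relative to untreated HL60, set at 100.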

HL-60 [2] = assay: Cell cycle arrest in human HL60 cells assessed as accumulation at subG1 phase at 5 uM after 24 hrs by propidium iodide-based flow cytometry (reference value: 1.2 %); assay type: functional
Summary of the method: (§2)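 HL60 cells were treated for 24 h at 5, 20 or 50 µM, with doxorubicin 50 nM as control. DNA was stained with propidium iodide and analysed by flow cytometry. Results are the percentage of cells in subG1, G0/G1, S and G2/M.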

HL-60 [3] = assay: Induction of apoptosis in human HL60 cells at 50 uM after 24 hrs by FACS analysis relative to control; assay type: functional
Summary of the method: (§3)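 HL60 cells were labelled with annexin and 7-AAD after 24 or 48 h exposure at 5, 20 or 50 µM, with doxorubicin 100 nM as reference. FACS sorted cells into intact, early apoptotic, late apoptotic and necrotic fractions, given as percentages.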

HL-60 [4] = assay: Induction of apoptosis in human HL60 cells assessed as caspase 3 activity measured as cleavage of DEVD at 50 uM after 24 hrs by FACS analysis relative to control; assay type: functional; summary of the method: as §1
HL-60 [5] = assay: Induction of necrosis in human HL60 cells assessed as decrease in total LDH after 48 hrs; assay type: functional, cell-based
Summary of the method: (§4)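 Necrosis marker: LDH released into the culture medium and total LDH were measured in HL60 cells after 24 or 48 h treatment at 5–50 µM, with doxorubicin 1 µM as control.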

HL-60 [6] = assay: Cell cycle arrest in human HL60 cells assessed as accumulation at G0/G1 phase at 20 uM after 24 hrs by propidium iodide-based flow cytometry (reference value: 47.6 %); assay type: functional; summary of the method: as §2
HL-60 [7] = assay: Cell cycle arrest in human HL60 cells assessed as accumulation at subG1 phase after 24 hrs by propidium iodide-based flow cytometry; assay type: functional; summary of the method: as §2
HL-60 [8] = assay: Cell cycle arrest in human HL60 cells assessed as accumulation at S phase at 5 uM after 24 hrs by propidium iodide-based flow cytometry (reference value: 48.7 %); assay type: functional; summary of the method: as §2
HL-60 [9] = assay: Cell cycle arrest in human HL60 cells assessed as accumulation at G0/G1 phase at 50 uM after 24 hrs by propidium iodide-based flow cytometry (reference value: 47.6 %); assay type: functional; summary of the method: as §2
HL-60 [10] = assay: Cell cycle arrest in human HL60 cells assessed as accumulation at S phase at 50 uM after 24 hrs by propidium iodide-based flow cytometry (reference value: 48.7 %); assay type: functional; summary of the method: as §2
HL-60 [11] = assay: Antiproliferative activity against human HL60 cells at 10 uM after 72 hrs; assay type: functional, cell-based
Summary of the method: (§5)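 Cells exposed to compound for 72 h. IC50 values come from KB and HL60 cells. Single-point screening was run at 10^-5 M.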

HL-60 [12] = assay: Induction of apoptosis in human HL60 cells assessed as caspase 3 activity measured as cleavage of DEVD at 10 uM after 24 hrs by FACS analysis relative to control; assay type: functional; summary of the method: as §1
KB [13] = assay: Antiproliferative activity against human KB cells after 72 hrs; assay type: functional, cell-based; summary of the method: as §5
HL-60 [14] = assay: Cell cycle arrest in human HL60 cells assessed as accumulation at subG1 phase at 20 uM after 24 hrs by propidium iodide-based flow cytometry (reference value: 1.2 %); assay type: functional; summary of the method: as §2
HL-60 [15] = assay: Antiproliferative activity against human HL60 cells after 72 hrs; assay type: functional, cell-based; conditions: HL-60, 72 h; summary of the method: as §5
HL-60 [16] = assay: Cell cycle arrest in human HL60 cells assessed as accumulation at S phase at 20 uM after 24 hrs by propidium iodide-based flow cytometry (reference value: 48.7 %); assay type: functional; summary of the method: as §2
MCF7 = assay: Antiproliferative activity against human MCF7 cells at 10 uM after 72 hrs; assay type: functional, cell-based; summary of the method: as §5
HL-60 [17] = assay: Induction of apoptosis in human HL60 cells assessed as caspase 3 activity measured as cleavage of DEVD after 24 to 48 hrs by FACS analysis relative to control; assay type: functional, cell-based; summary of the method: as §1
HL-60 [18] = assay: Cell cycle arrest in human HL60 cells assessed as accumulation at G2/M phase at 50 uM after 24 hrs by propidium iodide-based flow cytometry (reference value: 2.5 %); assay type: functional; summary of the method: as §2
HL-60 [19] = assay: Cell cycle arrest in human HL60 cells assessed as accumulation at subG1 phase at 50 uM after 24 hrs by propidium iodide-based flow cytometry (reference value: 1.2 %); assay type: functional; summary of the method: as §2
HL-60 [20] = assay: Induction of necrosis in human HL60 cells assessed as LDH release at >20 uM after 24 hrs; assay type: functional, cell-based; summary of the method: as §4
HL-60 [21] = assay: Induction of apoptosis in human HL60 cells assessed as caspase 3 activity measured as cleavage of DEVD at 10 uM after 48 hrs by FACS analysis relative to control; assay type: functional; summary of the method: as §1
HL-60 [22] = assay: Induction of apoptosis in human HL60 cells at 20 uM after 24 hrs by FACS analysis; assay type: functional, cell-based; summary of the method: as §3
KB [23] = assay: Antiproliferative activity against human KB cells at 10 uM after 72 hrs; assay type: functional, cell-based; summary of the method: as §5
HL-60 [24] = assay: Induction of apoptosis in human HL60 cells assessed as caspase 3 activity measured as cleavage of DEVD at 5 uM after 24 hrs by FACS analysis relative to control; assay type: functional; summary of the method: as §1
[25] = Antiproliferative activity against human EPC cells after 72 hrs; assay type: cell-based
[26] = molecular target: RuvB-like 1 (Homo sapiens) (UniProt Q9Y265); assay: Inhibition of human recombinant his-tagged pontin expressed in Escherichia coli BL21 assessed as reduction in inorganic phosphate release at 100 uM after 10 mins by malachite green-based colorimetric assay
Sequence of RuvB-like 1 (Homo sapiens) (Q9Y265 whole entry): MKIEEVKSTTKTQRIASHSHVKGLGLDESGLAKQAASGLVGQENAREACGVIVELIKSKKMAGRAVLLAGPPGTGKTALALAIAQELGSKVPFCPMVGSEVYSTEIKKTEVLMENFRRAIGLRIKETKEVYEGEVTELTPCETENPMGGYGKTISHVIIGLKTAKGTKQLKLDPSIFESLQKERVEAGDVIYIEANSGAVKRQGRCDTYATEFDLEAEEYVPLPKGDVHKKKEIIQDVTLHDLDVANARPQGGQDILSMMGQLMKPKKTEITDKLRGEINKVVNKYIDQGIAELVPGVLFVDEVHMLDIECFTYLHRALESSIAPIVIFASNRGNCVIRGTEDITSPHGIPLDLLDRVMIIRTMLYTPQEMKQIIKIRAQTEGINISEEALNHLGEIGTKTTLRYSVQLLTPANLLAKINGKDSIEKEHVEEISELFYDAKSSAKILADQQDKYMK
Summary of the method: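 Pontin ATPase activity was measured as inorganic phosphate release by malachite green assay, with compounds tested at 100 µM.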

HL-60 [27] = assay: Cell cycle arrest in human HL60 cells assessed as accumulation at G2/M phase at 5 uM after 24 hrs by propidium iodide-based flow cytometry (reference value: 2.5 %); assay type: functional; summary of the method: as §2
HL-60 [28] = assay: Induction of apoptosis in human HL60 cells assessed as caspase 3 activity measured as cleavage of DEVD at 20 uM after 48 hrs by FACS analysis relative to control; assay type: functional; summary of the method: as §1
HL-60 [29] = assay: Induction of apoptosis in human HL60 cells after 24 to 48 hrs by FACS analysis; assay type: functional, cell-based; summary of the method: as §3
HL-60 [30] = assay: Induction of apoptosis in human HL60 cells assessed as caspase 3 activity measured as cleavage of DEVD at 50 uM after 48 hrs by FACS analysis relative to control; assay type: functional; summary of the method: as §1
HL-60 [31] = assay: Induction of apoptosis in human HL60 cells at 20 uM after 48 hrs by FACS analysis; assay type: functional, cell-based; summary of the method: as §3
HL-60 [32] = assay: Cell cycle arrest in human HL60 cells assessed as accumulation at G0/G1 phase at 5 uM after 24 hrs by propidium iodide-based flow cytometry (reference value: 47.6 %); assay type: functional; summary of the method: as §2
HCT-116 = assay: Antiproliferative activity against human HCT116 cells at 10 uM after 72 hrs; assay type: functional, cell-based; summary of the method: as §5
HL-60 [33] = assay: Cell cycle arrest in human HL60 cells assessed as accumulation at G2/M phase at 20 uM after 24 hrs by propidium iodide-based flow cytometry (reference value: 2.5 %); assay type: functional; summary of the method: as §2
HL-60 [34] = assay: Induction of apoptosis in human HL60 cells assessed as caspase 3 activity measured as cleavage of DEVD at 5 uM after 48 hrs by FACS analysis relative to control; assay type: functional; summary of the method: as §1
HL-60 [35] = assay: Induction of necrosis in human HL60 cells assessed as decrease in total LDH at 1 uM after 48 hrs; assay type: functional, cell-based; summary of the method: as §4

N[C@@H](Cc1c[nH]c2ccccc12)C(=O)Nc1ccc(-c2c(O)c(-c3ccccc3)c[nH]c2=O)cc1
Activity (HL-60 [1]): 134%
Activity (HL-60 [2]): 2.7%
Activity (HL-60 [3]): 95%
Activity (HL-60 [4]): 306%
Activity (HL-60 [5]): Dose-dependent effect
Activity (HL-60 [6]): 46.8%
Activity (HL-60 [7]): Dose-dependent effect
Activity (HL-60 [8]): 44.7%
Activity (HL-60 [9]): 14.7%
Activity (HL-60 [10]): 14.6%
Activity (HL-60 [11]): Active
Activity (HL-60 [12]): 111%
IC50 (KB [13]): 9 µM
Activity (HL-60 [14]): 10.9%
IC50 (HL-60 [15]): 15 µM
Activity (HL-60 [16]): 34.4%
Activity (MCF7): Active
Activity (HL-60 [17]): Dose-dependent effect
Activity (HL-60 [18]): 1.3%
Activity (HL-60 [19]): 69.5%
Activity (HL-60 [20]): Active
Activity (HL-60 [21]): 131%
Activity (HL-60 [22]): Active
Activity (KB [23]): Active
Activity (HL-60 [24]): 116%
IC50 [25]: 25 µM
inhibition [26]: Active
Activity (HL-60 [27]): 4.3%
Activity (HL-60 [28]): 247%
Activity (HL-60 [29]): Dose-dependent effect
Activity (HL-60 [30]): 169%
Activity (HL-60 [31]): Active
Activity (HL-60 [32]): 48.3%
Activity (HCT-116): Active
Activity (HL-60 [33]): 8%
Activity (HL-60 [34]): 119%

O=C(O)[C@H](Cc1c[nH]c2ccccc12)NCc1ccc(-c2c(O)c3ccccc3[nH]c2=O)cc1
Activity (HL-60 [11]): inactive
Activity (MCF7): inactive
Activity (KB [23]): inactive
inhibition [26]: inactive
Activity (HCT-116): inactive

COc1cccc2c1C(=O)c1c(O)c3c(c(O)c1C2=O)C[C@@](O)(C(=O)CO)C[C@@H]3O[C@H]1C[C@H](N)[C@H](O)[C@H](C)O1
Activity (HL-60 [35]): Active

N[C@@H](Cc1c[nH]c2ccccc12)C(=O)Nc1ccc(-c2c(O)c3ccccc3[nH]c2=O)cc1
Activity (HL-60 [11]): inactive
Activity (MCF7): inactive
Activity (KB [23]): inactive
Activity (HCT-116): inactive

O=C(O)[C@@H](Cc1c[nH]c2ccccc12)NCc1ccc(-c2c(O)c3ccccc3[nH]c2=O)cc1
Activity (HL-60 [11]): inactive
Activity (MCF7): inactive
Activity (KB [23]): inactive
inhibition [26]: inactive
Activity (HCT-116): inactive
